Screens (PubChem)
SENP7 block: SENP7 protease inhibition; recombinant SENP7, Z-RLRGG-aminoluciferin luminescence, 40 min; 330,000 compounds, 1.5% hits; Q9BQF6; inhibition, % at 5 µM;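 active = inhibition above about 50% at the single test dose, limit read from the data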;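 note: plate controls were DMSO with enzyme for no effect and no enzyme buffer wells for full effect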
SENP8 block-1: blocks the human protease SENP8; Q96LD8; purified SENP8, Z-RLRGG-aminoluciferin cleavage, luminescence; inhibition, % at 10 µM; 330,000 compounds, 1.2% hits; in the data active = inhibition above about 50%
Target sequence (Q96LD8 whole entry, looked up): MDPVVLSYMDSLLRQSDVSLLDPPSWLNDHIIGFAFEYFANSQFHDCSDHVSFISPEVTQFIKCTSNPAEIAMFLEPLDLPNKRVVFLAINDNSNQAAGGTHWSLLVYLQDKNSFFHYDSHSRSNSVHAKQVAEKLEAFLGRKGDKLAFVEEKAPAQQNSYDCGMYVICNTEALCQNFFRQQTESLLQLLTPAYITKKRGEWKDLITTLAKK
SENP8 block-2: SENP8 (human) protease inhibition; Q96LD8; AID 602440; 360,000 compounds, 0.64% hits; recombinant SENP8, Nedd8 substrate fluorescence; inhibition, % at 20 µM; in the data active = inhibition mostly above about 40%, no sharp cut-off; inactive = mostly below about 27%
SENP1 inh: blocks the human SENP1 SUMO protease catalytic domain; Q9P0U3; recombinant SENP1 catalytic domain, CyPet-SUMO1-YPet FRET cleavage; inhibition, % at 10 µM; 360,000 compounds, 0.21% hits;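 active = inhibition at least 30% at 10 µM, raw YFP signal under a set limit, fluorescence ratio 0.5 to 1.5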;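 note: 0% = enzyme with DMSO and 100% = no enzyme wells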
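Assay system: hSENP1 catalytic domain, recombinant. Amount: SENP1 enzyme, 20 pM final. Schedule: 50 min reaction, RT, dark. Technique: FRET, CFP and YFP emission. Control set: no-enzyme wells low, DMSO-plus-enzyme wells high control.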
UCH37 inh: blocks the human deubiquitinase UCH37; purified proteasome/UCH37, Ub-AMC cleavage fluorescence; 330,000 compounds, 0.33% hits; AID 588478; inhibition, % (concentration not given with the values);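 active = mean inhibition over replicate wells above about 20%, limit read from the data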;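 note: 0% = compound-free wells with enzyme and 100% = wells lacking proteasome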
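system = Proteasome-associated human UCH37 deubiquitinase | amount = 0.15 nM proteasome as dispensed | medium = pH 7.4 Tris-HCl (50 mM) with ovalbumin, ATP-MgCl2, DTT | incubation = 30 min preincubation with enzyme, 25 min cleavage at room temperature | detection = AMC fluorescence 355/460 nm | read-out basis = percent inhibition | controls = no-proteasome and no-compound wells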
SENP6 inh: SENP6 protease inhibition | AID 2599 | 330,000 compounds, 1.8% hits | inhibition, % at 10 µM | Recombinant SENP6 catalytic domain, aminoluciferin luminescence;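 active = inhibition above about 50% at the single tested dose, limit read from the data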;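 note: plate controls were DMSO wells with enzyme for no effect and DMSO wells lacking enzyme for full effect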
Target sequence (Q9GZR1 628-1112 limits assumed): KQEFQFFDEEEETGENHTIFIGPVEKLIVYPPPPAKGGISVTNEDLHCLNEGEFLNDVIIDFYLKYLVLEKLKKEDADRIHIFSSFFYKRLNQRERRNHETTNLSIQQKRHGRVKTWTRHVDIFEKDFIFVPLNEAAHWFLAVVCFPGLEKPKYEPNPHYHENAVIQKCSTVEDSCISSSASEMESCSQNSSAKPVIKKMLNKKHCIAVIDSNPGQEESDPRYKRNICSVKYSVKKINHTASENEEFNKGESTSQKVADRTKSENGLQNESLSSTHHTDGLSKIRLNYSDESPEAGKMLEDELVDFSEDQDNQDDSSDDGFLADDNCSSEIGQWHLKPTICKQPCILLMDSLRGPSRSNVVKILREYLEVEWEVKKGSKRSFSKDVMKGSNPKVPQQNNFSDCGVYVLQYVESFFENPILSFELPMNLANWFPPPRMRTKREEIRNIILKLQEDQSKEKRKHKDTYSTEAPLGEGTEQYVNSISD
SENP1 conf: SENP1 (human) inhibition, single concentration confirmation; shares compounds with SENP1 inh; inhibition, % at 10 µM; recombinant SENP1, CyPet-SUMO1-YPet FRET cleavage; 520 compounds, 34% hits; in the data active = inhibition mostly above about 35%, no sharp cut-off; inactive = mostly below about 32%;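 note: 0% = enzyme with DMSO and 100% = no enzyme control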
SENP1 kinetic: SENP1 (human) inhibition, kinetic confirmation; shares compounds with SENP1 inh; recombinant SENP1, CyPet-SUMO1-YPet FRET kinetic cleavage; inhibition, % at 10 µM; 520 compounds, 26% hits; AID 651690; in the data active = inhibition mostly above about 32%, no sharp cut-off; inactive = mostly below about 29%;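 note: 0% = DMSO with enzyme and 100% = no enzyme substrate only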
An asterisk follows results filed as active; i = inactive; · = no result given. In the library only some 2.6% were active in any assay of this set; here they are far more common.

SMILES	SENP7 block	SENP8 block-1	SENP8 block-2	SENP1 inh	UCH37 inh	SENP6 inh	SENP1 conf	SENP1 kinetic
CN(C)c1nc(-c2ccc([N+](=O)[O-])cc2)cs1	45.2	21.4	39.6	46.4*	3.6	36.2	19.6	25.2
CC(Cn1cnc([N+](=O)[O-])n1)=NNC(=O)c1ccc(O)cc1O	·	·	·	·	4.2	·	·	·
COc1ccc(CNC(=O)CC(C)=NNC(=O)Cc2ccc(OC)cc2)cc1	·	·	·	·	2.1	·	·	·
COc1ccccc1-n1cc(C(=O)c2cc(Cl)ccc2O)cc(C#N)c1=O	0.1	0.2	-11.0	45.5*	3.9	-4.5	39.3*	29.0
COCc1nnc(NC(=O)c2ccc(OC)cc2OC)s1	10.9	-7.5	23.2	48.1*	2.3	-23.4	-9.9	0.5
Cc1ccccc1-n1cc(C(=O)c2cc(Cl)ccc2O)cc(C#N)c1=O	-3.6	-7.9	20.2	43.0*	3.1	-19.1	35.0	23.7
Cc1ccc(CN2CCN(N=Cc3cccs3)CC2)cc1	·	·	·	·	5.8	·	·	·
Cc1cc(CN2CCCCC2)oc1C(=O)O	-0.8	-0.9	10.4	-1.4	4.5	-16.8	·	·
COc1ccc(-c2c(O)c(C#N)c(-c3ccccc3)n(-c3ccc(OC)cc3)c2=O)cc1	3.5	-7.8	-291.1	77.8*	0.7	-12.5	2.1	5.4
CN1/C(=C\C=NNC(=O)c2cccnc2)C(C)(C)c2ccccc21	·	·	·	·	11.0	·	·	·
COC12CC(=O)C(C(C)=O)=C(O)C1(C)c1c(O)c(C)c(O)c(C(C)=O)c1O2 (stereo not drawn)	·	·	9.5	32.5*	·	·	32.5	18.4
CCOCCCNS(=O)(=O)c1ccc(NC(=O)CN2C(=O)c3ccccc3C2=O)cc1	10.7	1.1	10.3	29.4*	1.6	5.7	0.6	-2.1
CCOC(=O)c1ccc(NCn2c(=O)oc3ccccc32)cc1	-3.8	-11.3	8.6	53.9*	0.0	-10.2	18.9	13.6
Oc1c(Br)cc(Br)cc1C=NNc1ccc(Cl)nn1	·	·	·	·	6.8	·	·	·
CC1(C)c2ssc(=S)c2-c2ccccc2N1C(=O)c1ccco1	-0.8	-7.7	34.3	32.2*	3.3	-7.9	3.7	9.0
Cc1cccc(/C=N/n2c(-c3ccccc3)n[nH]c2=S)c1O	1.0	4.5	16.6	30.8*	·	-16.2	-6.1	13.3
Cc1oc(-c2ccccc2)nc1C(=O)OCC(=O)NC(C)c1ccccc1 (stereo not drawn)	-8.6	-13.3	-21.2	-6.9	1.4	-12.8	·	·
COc1cc(/C=C2\SC(=Nc3c(C)n(C)n(-c4ccccc4)c3=O)NC2=O)ccc1O	·	·	-1.6	42.0*	8.0	·	58.8*	41.3*
CC(=O)Nc1cc(-c2ccc(N3CCN(C)CC3)cc2)cn2c(-c3ccccc3)cnc12	·	·	-349.8	47.8*	·	·	38.5*	28.0
Cc1noc(/C=C/c2ccccn2)c1[N+](=O)[O-]	-1.7	-3.7	-0.2	-1.1	5.1	10.4	·	·
COc1ccc(C)cc1NC(=O)c1cc2ccccc2o1	-3.6	-7.9	6.5	3.1	-4.0	-5.4	·	·
O=C(Nc1ccc2nsnc2c1)N1CCCCC1	1.1	2.5	i	30.7*	-50.3	13.5	-7.8	-6.0
C=CCNC(=S)Nc1cccc2ccccc12	-1.0	-1.2	-49.0	0.5	4.2	-9.0	·	·
O=C(NCC(F)(F)F)c1ccc(S(=O)(=O)Nc2ccccc2N2CCCC2)cc1	6.3	6.1	7.9	30.3*	4.6	11.4	-1.8	-7.0
N#Cc1c(N)nc(N2CCCC2)c(C#N)c1-c1ccc(Cl)cc1	2.7	5.7	-43.0	-25.0	-21.3	-3.6	·	·
SMILES	SENP7 block	SENP8 block-1	SENP8 block-2	SENP1 inh	UCH37 inh	SENP6 inh	SENP1 conf	SENP1 kinetic
CC1CCCCN1C(=O)Cn1nnc(-c2cccnc2)n1 (stereo not drawn)	-5.8	-9.7	-7.5	29.7*	-2.2	-24.0	33.9	22.8
COc1cc(C=NNc2ccc(C(F)(F)F)cn2)cc(OC)c1O	·	·	·	·	6.3	·	·	·
Cc1cc(C(=O)NN=Cc2ccccc2)c(C)o1	·	·	·	·	1.7	·	·	·
CC1(C)S/C(=N/N=Cc2cccs2)NC1=O	·	·	·	·	13.1	·	·	·
O=C(CN1C(=O)/C(=C\C=C\c2ccccc2)SC1=S)Nc1ccc(F)cc1	-5.9	-6.7	16.5	65.7*	5.0	7.2	63.2*	40.7*
O=C(O)CCCC(=O)Nc1cccc2cccnc12	8.3	2.8	2.4	34.2*	-0.5	-3.2	2.0	-4.3
C=CCNc1nc(-c2ccc([N+](=O)[O-])cc2)cs1	7.8	0.2	20.5	50.1*	1.9	14.9	29.1	15.9
CN(C)c1ccc(C=NNC(=O)c2nnn(-c3nonc3N)c2COc2ccc(F)cc2)cc1	·	·	·	·	-37.8	·	·	·
CCN(CC)CCNc1ccc(CO)c2oc3ccccc3c(=O)c12	·	·	17.0	46.8*	·	·	48.0*	39.5*
CCN(CC)CCNc1cccc2sc3ccccc3c(=O)c12	·	·	44.5*	32.5*	·	·	38.5*	25.9
O=C(Nc1nc(-c2cc(F)ccc2F)cs1)c1ccccn1	-9.8	-6.7	-26.3	-2.8	2.7	-36.6	·	·
CCOC(=O)Cn1c(=O)c(-c2cc(Br)ccc2N)nc2ccccc21	5.8	-2.4	39.8	86.2*	7.3	-3.6	16.0	14.8
O=[N+]([O-])c1ccc(Oc2ccc(S(=O)(=O)Nc3ccccc3)cc2)cc1	-4.0	5.5	18.4	1.8	-14.2	3.1	·	·
COc1cc(-c2cnc3c(NC(C)=O)cc(-c4ccc(N5CCN(C)CC5)cc4)cn23)cc(OC)c1OC	·	·	i	33.7*	·	·	12.4	-0.6
CC1(C)Cc2c(sc(N=CN3CCCCCC3)c2C#N)C(C)(C)N1	·	·	·	·	1.4	·	·	·
N#Cc1c(C(F)(F)F)cc(-c2ccccc2)nc1SCCN1CCOCC1	3.4	-0.3	-7.6	32.9*	0.6	-15.4	11.7	9.4
CC(C)c1c(C(=O)NN=Cc2ccc(OCc3ccccc3)cc2)nnn1-c1nonc1N	·	·	·	·	-20.4	·	·	·
C=CCSC(N)=NN=Cc1c(O)ccc2ccccc12	·	·	·	·	-2.8	·	·	·
COc1ccc(OCCN2C(=O)c3ccccc3C2=O)cc1	13.3	5.6	10.2	2.1	0.0	25.2	·	·
CN(C)CCNc1cccc2sc3ccc(O)cc3c(=O)c12	·	·	36.2	48.6*	·	·	57.3*	26.3
COc1ccc(/C=C2\SC(N3CCCCC3)=NC2=O)cc1OC	-16.7	-3.4	-91.5	-4.1	1.4	-5.2	·	·
O=C1/C(=C/c2ccncc2)CCc2ccccc21	1.1	6.8	-4.6	0.4	8.1	49.7	·	·
O=C(NN=Cc1cccnc1)c1cccs1	·	·	·	·	-2.2	·	·	·
